The text below walks through data of ChEMBL document CHEMBL1938331, “Discovery of novel and potent CRTH2 antagonists” (Bioorg Med Chem Lett, 2012).

A short description of data set [1]: AUC in Hartley guinea pig at 10 mg/kg, po. The data set is classed as ADME, organism-based, Cavia porcellus. Also on record: dose 10 mg/kg, route oral. Conditions: plasma. An outline of the steps: (§1)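 Guinea pigs fasted overnight, given 10 mg/kg orally as a 10 mg/mL suspension in 0.5% methylcellulose in water; plasma Cmax and AUC determined.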
Data set [2] in a line: Clearance in guinea pig liver microsomes. Particulars: read-out: CLH. The data set is classed as ADME, Cavia porcellus, Microsome. (Microsomes from liver hold many membrane-bound enzymes, among them those of drug oxidation.)
Data set [3] can be described thus: Cmax in Hartley guinea pig at 10 mg/kg, po. Conditions: in vivo. It is filed as ADME, organism-based, Cavia porcellus. Details: dose 10 mg/kg, route oral. An outline of the steps:
as §1

In data set [4] the target is T1, Chemoattractant receptor-homologous molecule expressed on Th2 cells (Cavia porcellus, UniProt Q56D28).
T1 sequence (Q56D28 whole entry): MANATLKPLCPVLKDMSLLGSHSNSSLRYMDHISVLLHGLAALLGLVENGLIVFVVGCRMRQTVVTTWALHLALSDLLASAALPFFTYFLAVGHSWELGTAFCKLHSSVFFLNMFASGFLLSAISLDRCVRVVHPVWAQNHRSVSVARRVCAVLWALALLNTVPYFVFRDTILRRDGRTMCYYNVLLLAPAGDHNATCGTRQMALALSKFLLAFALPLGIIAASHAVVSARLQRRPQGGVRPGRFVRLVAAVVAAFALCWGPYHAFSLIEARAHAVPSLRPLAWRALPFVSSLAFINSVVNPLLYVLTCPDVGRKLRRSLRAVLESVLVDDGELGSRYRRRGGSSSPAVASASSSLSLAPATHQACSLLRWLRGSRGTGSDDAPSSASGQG
Kind of data set: Displacement of [3H]PGD2 from guinea pig CRTH2 receptor expressed in HEK293 cells after 2 hrs by scintillation counting. It is filed as cell-based. An outline of the steps:
(§2)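 Disrupted HEK293 cells stably transfected with human or guinea pig CRTH2 (10 µg protein/well human; 20 µg protein/well guinea pig) in 10 mM BES, 1 mM EDTA, 10 mM MnCl2, pH 7.0, incubated with [3H]PGD2 and rising compound levels 2 h at 4 °C; filtered, scintillation counted; nonspecific binding with 10 µM DK-PGD2; IC50 for 50% binding loss; mean of ≥2 experiments.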
Background: Loss of bound radioactivity is the signal in a displacement assay; it reports binding, not function.

Data set [5] has as its target T2, Prostaglandin D2 receptor (Homo sapiens, UniProt Q13258).
T2 sequence (Q13258 whole entry): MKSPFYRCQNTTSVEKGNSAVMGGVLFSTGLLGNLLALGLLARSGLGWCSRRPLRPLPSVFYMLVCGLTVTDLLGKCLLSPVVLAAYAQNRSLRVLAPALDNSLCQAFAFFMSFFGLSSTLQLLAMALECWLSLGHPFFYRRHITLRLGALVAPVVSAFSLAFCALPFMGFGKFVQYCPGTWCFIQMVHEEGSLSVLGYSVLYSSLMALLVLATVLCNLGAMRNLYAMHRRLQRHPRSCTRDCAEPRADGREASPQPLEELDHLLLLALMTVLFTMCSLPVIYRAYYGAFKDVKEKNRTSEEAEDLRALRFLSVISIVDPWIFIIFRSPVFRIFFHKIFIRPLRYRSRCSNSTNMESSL
The data set can be described thus: Displacement of [3H]PGD2 from human DP1 receptor expressed in HEK293 cells after 2 hrs by scintillation counting. It is filed as cell-based. An outline of the steps: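 Disrupted HEK293 cells stably expressing human DP1 (10 µg protein/well) in 10 mM BES, 1 mM EDTA, 10 mM MnCl2, pH 7.0, incubated with [3H]PGD2 and increasing compound concentrations 2 h at 4 °C; glass-filter harvest and scintillation counting of retained radioactivity.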

The target in data set [6] is T3, Prostaglandin D2 receptor 2 (Homo sapiens, UniProt Q9Y5Y4).
T3 sequence (Q9Y5Y4 whole entry): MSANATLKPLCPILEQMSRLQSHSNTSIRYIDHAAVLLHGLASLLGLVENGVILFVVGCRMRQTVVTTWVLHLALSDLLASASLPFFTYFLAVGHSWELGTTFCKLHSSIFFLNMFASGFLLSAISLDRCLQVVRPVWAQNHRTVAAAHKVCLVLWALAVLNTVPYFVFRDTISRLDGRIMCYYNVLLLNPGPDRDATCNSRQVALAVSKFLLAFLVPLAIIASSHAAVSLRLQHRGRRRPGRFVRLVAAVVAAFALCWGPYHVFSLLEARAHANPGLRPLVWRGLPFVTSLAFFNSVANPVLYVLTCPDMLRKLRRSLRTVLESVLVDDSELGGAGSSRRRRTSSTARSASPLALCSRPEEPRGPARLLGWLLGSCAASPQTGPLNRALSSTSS
Kind of data set: Displacement of [3H]PGD2 from human CRTH2 receptor expressed in HEK293 cells after 2 hrs by scintillation counting. The data set is classed as cell-based. Summed up:
as §2

Structures are written as SMILES. A value given as a limit tells only on which side of the number the result lay.

In general, AUC refers to the area under the concentration-time curve, a measure of exposure. A low value points to less exposure. A word on the Cmax: it is the peak of the concentration-time curve. Broadly, the IC50 is the concentration that gives 50% inhibition. A lower IC50 goes with higher potency. For `O=C(O)COc1cccc(CCCn2cc(C(c3ccccc3)c3ccccc3)ccc2=O)c1`, the AUC in data set [1] is 5950 ng·h/mL. Besides, the CLint scaled in data set [2] is 120 mL/min/kg. Moreover, the highest level in data set [3] (Cmax) was 840 ng/mL. Besides, the IC50 in data set [4] is 256 nM; in data set [5], more than 1000 nM.
As to `O=C(O)COc1cccc(CCCn2nc(C(c3ccccc3)c3ccccc3)ccc2=O)c1`, the exposure (AUC) in data set [1] is 2400 ng·h/mL. Further, in data set [3], the peak level (Cmax) was 730 ng/mL. Besides, the IC50 in data set [4] amounted to 147 nM; in data set [6], 18 nM.
Regarding `O=C(O)COc1cccc(CCCn2cc(C(c3ccc(F)cc3)c3ccc(F)cc3)ccc2=O)c1`, the IC50 in data set [4] was found to be 359 nM; in data set [6] it was 11 nM.
In the case of `O=C(O)COc1cccc(CCCn2cc(C(c3ccc(Cl)cc3)c3ccc(Cl)cc3)ccc2=O)c1`, the IC50 in data set [4] was more than 1000 nM; in data set [6], 9.2 nM.
For the compound `Cc1ccc(C(c2ccc(C)cc2)c2ccc(=O)n(CCCc3cccc(OCC(=O)O)c3)c2)cc1`, the values for the IC50 in data set [4] and in data set [6] were 772 nM and 6.2 nM, respectively.
On to `COc1ccc(C(c2ccc(OC)cc2)c2ccc(=O)n(CCCc3cccc(OCC(=O)O)c3)c2)cc1`, for which the values for the IC50 in data set [4] and in data set [6] were 211 nM and 5.8 nM, respectively.
With `O=C(O)COc1cccc(OCCn2cc(C(c3ccccc3)c3ccccc3)ccc2=O)c1`, the IC50 in data set [4] turned out to be 797 nM; in data set [6], 99 nM.
`CC(Oc1cccc(CCCn2cc(C(c3ccccc3)c3ccccc3)ccc2=O)c1)C(=O)O` (stereo not given): the IC50 in data set [4] worked out at 128 nM; in data set [6] it was 17 nM.
With `CCC(Oc1cccc(CCCn2cc(C(c3ccccc3)c3ccccc3)ccc2=O)c1)C(=O)O` (stereo not given), the IC50 in data set [4] is 990 nM; in data set [6] it was 502 nM.
In the case of `CC(C)(Oc1cccc(CCCn2cc(C(c3ccccc3)c3ccccc3)ccc2=O)c1)C(=O)O`, the IC50 in data set [4] was more than 1000 nM.
In the case of `O=C(O)CCCOc1cccc(CCCn2cc(C(c3ccccc3)c3ccccc3)ccc2=O)c1`, the AUC in data set [1] turned out to be 1020 ng·h/mL. In data set [3], this compound registered a Cmax of 500 ng/mL. The IC50 worked out at 99 nM in data set [4] and 11 nM in data set [6].
On to `O=C(O)CCCOc1cccc(CCCn2nc(C(c3ccccc3)c3ccccc3)ccc2=O)c1`, for which, in data set [1], the AUC was 4850 ng·h/mL. In data set [3], this compound returned a Cmax of 2860 ng/mL. Also, the results for the IC50 in data set [4], in data set [5] and in data set [6] were 52 nM, 5200 nM and 13 nM, respectively.
Take `O=C(O)COc1cccc(CCCN(CCC(c2ccccc2)c2ccccc2)C(=O)c2ccccc2)c1`: the IC50 was 18 nM in data set [4] and 9.7 nM in data set [6].
On to `COc1ccc(C(=O)N(CCCc2cccc(OCC(=O)O)c2)CCC(c2ccccc2)c2ccccc2)cc1`, for which, in data set [1], the AUC was 270 ng·h/mL. Besides, in data set [2], the CLint scaled worked out at 766 mL/min/kg. In data set [3], this compound yielded a Cmax of 40 ng/mL. Besides, the IC50 in data set [4] was 17 nM; in data set [6] it was 5.5 nM.
